An excerpt weighted towards active compounds, which were near 11% of everything screened.
L major viab: Leishmania major promastigote growth inhibition. Leishmania major promastigotes, resazurin fluorescence viability. inhibition, % at 10 µM. 200,000 compounds, 9% hits;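 also: promastigotes grown with compound for 44 hours at 28 °C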
G6PDH counter: inhibits Leuconostoc G6PDH, flagging false hits in G6PDH-based assays; AID 1020; inhibition, % at 5 µM; Purified L. mesenteroides G6PDH, diaphorase/resazurin coupled fluorescence, 45 min; 200,000 compounds, 0.12% hits
Diaphorase act: counter-screen for diaphorase-based assays: diaphorase activators and chemical reducers | Diaphorase/resazurin coupled assay, resorufin fluorescence, 16 min; stronger effect = higher value; 1 = vehicle wells, 0 = NADH-free wells | activation factor at 20 µM | 190,000 compounds, 0.005% hits | AID 1229;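 active = diaphorase activity raised at least twofold by the compound at 20 µM; inactive = activation factor below 2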
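Material: Clostridium kluyveri diaphorase, purified enzyme; Quantity: enzyme 0.07 U/mL final; Medium: HEPES pH 7.4 buffer with MgCl2 and Tween 20; Dosing: single compound dose of 20 µM, 1% DMSO final; Schedule: 16 min reaction at room temperature; Measured by: red resorufin fluorescence at 544/590 nm excitation/emission.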
WT yeast gro inh: growth inhibition of WT yeast, mitochondrial fusion screen. inhibition, % at 10 µM. 190,000 compounds, 2.1% hits. mitochondrial fusion phenotypic screen, WT strain; in the data active = inhibition above about 58%; tested in S. cerevisiae
Diaph inh CS: inhibits diaphorase or chemically oxidizes, flagging diaphorase assay artifacts | 190,000 compounds, 0.69% hits | diaphorase resazurin-to-resorufin fluorescence, NADH, 16 min; bacterial (C. kluyveri) enzyme, not human | inhibition, % at 20 µM;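 active = primary screen inhibition at 20 µM above a set limit, cut at about 50% in these data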
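Assay system: diaphorase enzyme from Clostridium kluyveri; Input: enzyme working solution with 0.14 U/mL diaphorase; Timing: 16 min at room temperature; Technique: resorufin fluorescence, excitation 544 nm, emission 590 nm; Benchmarks: positive control minus NADH, DMSO neutral control.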
Numbers stand for hits; - = inactive; . = no result given. Rule as the data show it, unless noted: active = inhibition above about 50%; inactive = the rest.

SMILES	L major viab	G6PDH counter	Diaphorase act	WT yeast gro inh	Diaph inh CS
COc1ccc(OC)c(NC(=S)N2CCN(C/C=C/c3ccccc3)CC2)c1	-	-	-	-	-
COc1cccc(CN(Cc2ccccc2F)S(=O)(=O)c2ccc(S(=O)(=O)NCc3ccccc3)cc2)c1	-	-	-	-	-
COc1ccc(S(=O)(=O)N2CCN(C)CC2)cc1Br	-	-	-	-	-
COc1ccccc1N=Nc1nc(-c2ccccc2)c(-c2ccccc2)[nH]1	67.2	-	-	64.3	-
COc1ccc2[nH]c(=O)c(CN(C(=O)NC3CCCCC3)C3CCCCC3)cc2c1	99.7	-	-	-	-
CN(C)CCOCCOc1ccc(Cl)cc1C(C)(C)C	98	-	-	-	-
COc1cc(CCC(=O)Nc2cc(C)cc(C)c2)cc(OC)c1OC	-	-	-	-	-
CC[n+]1c(/C=C2/C=C(C)CC(C)C2)sc2ccccc21 (centres undefined)	100	-	-	-	-
COc1cc(/C=N/NC(=O)c2ccc(COc3cc(C)ccc3C(C)C)cc2)cc(OC)c1O	-	-	-	-	-
COc1ccc(NC(=O)C(CCS(C)(=O)=O)N2C(=O)c3ccccc3C2=O)cc1 (centres undefined)	-	-	-	-	-
CC(C)(C)NC(=O)C(c1ccc(F)cc1)N(Cc1ccco1)C(=O)c1csnn1 (centres undefined)	-	-	-	-	-
COc1cc(CNCCN2CCOCC2)ccc1OCc1c(Cl)cccc1Cl	86.4	-	-	-	-
CN1/C(=C\C(=O)c2cccc(S(=O)(=O)N3CCCCC3)c2)C(C)(C)c2ccccc21	99	-	-	-	-
Cc1cccc(Nc2nnc(SCC(=O)NC(=O)Nc3ccc4c(c3)OCCO4)s2)c1	-	-	-	-	-
CC(=O)c1c(C)n(-c2ccccc2)c2ccc(OCC(O)CN3CCOCC3)cc12 (centres undefined)	-	-	-	-	-
CCOC(=O)Cn1nc(-c2ccccc2)c2cnc3ccc(CC)cc3c21	-	-	-	-	-
CCCNC(=O)c1csc2c1CCCCC2	-	-	-	-	-
COc1cccc(-n2c(CN3CCN(c4cccc(C)c4)C(C)C3)nc3ccc([N+](=O)[O-])cc3c2=O)c1 (centres undefined)	66	-	-	-	-
Cc1ccc(CNC(=O)CCc2ccccc2)cc1	-	-	-	-	-
O=C(CN1/C(=C(/O)c2ccccc2)C(=O)c2ccccc2S1(=O)=O)c1ccccc1	-	-	-	64	-
O=C(NCCc1c[nH]c2ccccc12)C(=O)NCC(c1ccco1)N1CCN(c2ccc(F)cc2)CC1 (centres undefined)	-	-	-	-	-
COCCn1cnc2c1c(=O)n(CC(=O)OCC#N)c(=O)n2Cc1ccccc1	-	-	-	-	-
Cc1ccc(-c2[nH]nc3c2C(c2cccnc2)C(C#N)=C(N)O3)cc1 (centres undefined)	70.9	-	-	-	-
Cc1ccc(Cn2c(CN3CCOCC3)nc3c2c(=O)n(C)c(=O)n3C)cc1	-	-	-	-	-
Cc1ccc(C(=O)C[n+]2cc(-c3ccc(C)cc3)n3c2CCCCC3)cc1	100	-	-	-	-
SMILES	L major viab	G6PDH counter	Diaphorase act	WT yeast gro inh	Diaph inh CS
CCOC(=O)C1C(c2cccc([N+](=O)[O-])c2)C2C(=O)NN=C2CC1(C)O (centres undefined)	-	-	-	-	-
C/C(=N\Nc1nc2ccccc2[nH]1)c1cc2ccccc2o1	68	-	-	60	-
Cc1ccsc1/C=N/NC(=O)c1ccccn1	60	-	-	-	-
O=C(NC(=S)N1CCN(c2nc(-c3ccccc3)cs2)CC1)c1cncc(Br)c1	-	-	.	-	.
COc1ccc(-c2ccnc3nc(N4CCN(c5ccccc5)CC4)nn23)cc1	-	-	-	-	-
CCN1CCCC1CNCc1cccc(OC)c1OCc1ccccc1 (centres undefined)	85	-	-	-	-
Cc1ccc(C(=O)OCC(=O)Nc2sc3c(c2C#N)CCC3)cc1	52	-	-	-	-
COc1ccc(NC(=S)N2CCN(C/C=C/c3ccccc3)CC2)cc1OC	73.6	-	-	-	-
CC(=O)Nc1nc(-c2ccc(Cl)cc2)ns1	-	-	-	-	-
COc1ccc(OCCn2cc(/C=C(\C#N)C(=O)NCc3ccco3)c3ccccc32)cc1	-	-	-	-	-
Cc1ccc2c(CC(=O)O)coc2c1	-	-	-	-	-
COc1cc(/C=C/C(=O)O)cc(S(=O)(=O)NCCO)c1OC	-	-	-	-	-
O=C1c2ccccc2NC(c2ccc(-c3cccc([N+](=O)[O-])c3)o2)N1O (centres undefined)	82	-	-	-	-
S=C(NCc1cccnc1)Nc1cccc2ccccc12	92.3	-	-	-	-
COc1cc(CN(C)Cc2ccccc2)cc(OC)c1O	-	51.4	-	-	-
Cn1c(=O)c(=O)n(C)c2cc(S(=O)(=O)N3CCC(N4CCCCC4)CC3)ccc21	-	.	.	.	.
Cc1ccc(C(=O)C(NC(=O)c2ccco2)Nc2sc3c(c2C(N)=O)CCCC3)cc1 (centres undefined)	-	-	-	-	-
COc1ccc(NC(=O)C2CCN(S(=O)(=O)c3c(C)noc3C)CC2)cc1Cl	-	-	-	-	-
COc1cc(/C=C/c2c([N+](=O)[O-])c(=O)n(C)c(=O)n2C)cc(OC)c1OC	79	-	-	-	-
COC(=O)C(C)(C)ONC(=O)Nc1ccccc1Br	69	-	-	-	-
COC(=O)CSc1nc(-c2ccccc2)nc2ccccc12	-	-	-	-	-
Cc1cccc(-n2cnc3c(c2=O)c2nc4ccccc4nc2n3Cc2ccco2)c1	.	-	-	.	-
O=C(O)Cc1ccc2c(c1)N(S(=O)(=O)c1cccc(C(F)(F)F)c1)CC(C(=O)O)O2 (centres undefined)	-	-	-	-	-
Oc1ccc(Br)cc1/C=N/N1CCCCC1	52	-	-	-	-
Cc1ccccc1OCCn1cnc2cc([N+](=O)[O-])ccc2c1=O	73	-	-	-	-
SMILES	L major viab	G6PDH counter	Diaphorase act	WT yeast gro inh	Diaph inh CS
COc1cccc(C(=O)c2c(C)c(CCC#N)n3ccccc23)c1	-	-	-	-	-
Cc1ccc(OCC(=O)NNC(=S)NC(=O)C(C)(C)C)c(Br)c1	-	-	-	84	-
COC(=O)NCC(c1ccco1)N1CCN(c2ccccc2)CC1 (centres undefined)	-	-	-	-	-
COc1ccc(C2=NN(CCC(=O)NCc3ccc4c(c3)OCO4)C(=O)CC2)cc1	54	-	-	-	-
O=C(O)c1cc(Cl)c(Cl)cc1C(=O)Nc1cccc2cccnc12	-	-	-	-	-
CCOC(=O)c1c(C)oc2c(CN3CCN(C)CC3)c(Br)c(OC)c(O)c12	100.4	-	-	.	-
O=C(NCCc1c[nH]c2ccccc12)C(=O)NCC(c1ccco1)N1CCN(c2ccccc2)CC1 (centres undefined)	89.4	-	-	-	-
O=S(=O)(/N=C(/Nc1ccc(Cl)cc1Cl)c1ccccc1)c1cccs1	-	-	-	-	-

Screening data deposited in PubChem by several laboratories.
